Measurements published in paper PMC10012268 (ACS Infectious Diseases, 2023).

Experiments:
[1] = Liver microsome stability, human; assay type: in vitro ADME
[2] = Hepatocyte stability, rat; assay type: in vitro ADME; details: pooled rat hepatocytes
Procedure, shortened: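 Test compound (1 μM) in Krebs–Henseleit buffer was incubated with pooled rat hepatocytes (1 × 10^6 cells/mL) at 37 °C, 5% CO2, with samples from 0 to 90 min. Reactions were quenched with ice-cold acetonitrile and centrifuged, and supernatants were analysed by LC–MS/MS. Half-life and CLint were derived from parent remaining. Run in duplicate.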

[3] = Kinetic aqueous solubility; assay type: physicochemical; details: kinetic in PBS
Procedure, shortened: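 Miniaturised shake flask: test compound (200 μM) in PBS pH 7.4 was shaken at 600 rpm, 25 °C for 2 h, filtered, and the filtrate half-diluted in acetonitrile. Run in duplicate.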

LogD at pH 7.4 = assay type: physicochemical; details: 1-octanol/phosphate-buffered saline (1:1, v/v)
Pf Dd2 parental line = test: 3H-hypoxanthine 72 h assay, Dd2 parental line; assay type: cell-based; details: Plasmodium falciparum, DD2, read-out: Pf Dd2 EC50, Dd2 parental line, 3H-hypoxanthine 72 h; average of two experiments
K1 = test: 3H-hypoxanthine 72 h assay, K1; assay type: cell-based; details: Plasmodium falciparum, K1, read-out: Pf multidrug-resistant strain EC50 K1
NF54 = test: 3H-hypoxanthine 72 h assay, NF54; assay type: cell-based; details: Plasmodium falciparum, NF54, read-out: Pf multidrug-resistant strain EC50 NF54
RF12 = test: 3H-hypoxanthine 72 h assay, RF12; assay type: cell-based; details: Plasmodium falciparum, read-out: Pf multidrug-resistant strain EC50 RF12
7G8 = test: 3H-hypoxanthine 72 h assay, 7G8; assay type: cell-based; details: Plasmodium falciparum, 7G8, read-out: Pf multidrug-resistant strain EC50 7G8
[4] = tested on: P. falciparum NF54 female gametes; test: Dual gamete formation assay; assay type: cell-based; details: Plasmodium falciparum, NF54, read-out: female gamete EC50
Procedure, shortened: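 Stage V NF54 gametocyte cultures with >0.2% exflagellation were diluted to 12.5 million cells/mL in gametocyte medium containing 10% human serum and no Albumax. They were dispensed warm (625,000 cells/well) onto the test compound. After ookinete medium was added, plates went to 4 °C for 4 min and then 28 °C for 5 min, followed by 24 h at 28 °C in the dark. Female gametes (Pfs25) were scored from one fluorescence image per well.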

P. berghei EEFs = test: Exoerythrocytic stage assay; assay type: cell-based; details: Plasmodium berghei, 48 h, read-out: Pb liver stage EEFs EC50 (SD)
HepG2 = HepG2 host cell viability in the liver stage panel; assay type: cell-based; details: Homo sapiens, HepG2, 48 h, read-out: HepG2 EC50 (liver stage)
[5] = tested on: drug-resistant P. falciparum strains; test: Profiling against a selection of multidrug-resistant parasites; assay type: cell-based, Plasmodium falciparum
Procedure, shortened: (§1)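 Asexual blood-stage parasites in hypoxanthine-free RPMI 1640 with HEPES, NaHCO3, neomycin (100 μg/mL) and Albumax II (5 g/L). Infected blood (0.3% parasitemia, 2.5% hematocrit) was exposed to a 10-point serial dilution at 37 °C under 93% N2/4% CO2/3% O2. After 48 h, [3H]-hypoxanthine (0.5 μCi/well) was added for 24 h more. Scintillation cpm were normalised to untreated controls, and logit regression gave values as means of two experiments.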

[6] = tested on: P. falciparum 3D7 parasites; test: P. falciparum 3D7 asexual-stage parasite LDH viability assay; assay type: cell-based, Plasmodium falciparum; details: 3D7 parasite EC50 compared to 17
[7] = Liver microsome stability, mouse; assay type: in vitro ADME; details: pooled mouse liver microsomes
Procedure, shortened: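 Test compound (1 μM, phosphate buffer) was incubated with pooled mouse liver microsomes (0.5 mg/mL) at 37 °C, with and without an NADPH regeneration system, sampling at 0, 5, 20, 30, 45 and 60 min. Run in duplicate.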

[8] = tested on: 41 resistant 3D7 P. falciparum populations (V259L cyt b Qo site mutation); test: LDH growth assay against 41 resistant populations; assay type: cell-based; details: Plasmodium falciparum, 3D7, read-out: EC50 against all three populations
Procedure, shortened: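 Three 3D7 clonal populations were selected by exposure to test compound starting at 2 × EC50, monitored by Giemsa smears and stepped up after recovery. Synchronised ring-stage parasites were then grown 72 h on predispensed compound in RPMI/AlbuMAX and frozen at −80 °C overnight. LDH activity was read with APAD/NBT absorbance at 650 nm.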

[9] = tested on: Pf Dd2 strain with an I22L mutation in the Qi site cyt b; test: 3H-hypoxanthine 72 h assay, Dd2 cyt b; assay type: cell-based, Plasmodium falciparum
Procedure, shortened: as §1

[10] = tested on: Pf SB1-A6 strain with a CNV (∼2-fold) and a C276F mutation in DHODH; test: SB1-A6 asexual-stage assay; assay type: cell-based; details: Plasmodium falciparum, 72 h, read-out: SB1-A6 EC50
Procedure, shortened: (§2)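 Parasites were sorbitol-synchronised one cycle before setup. Ring stages at 0.5% parasitemia and 2% hematocrit were plated onto twofold compound dilutions and incubated at 37 °C for 72 h. Cells were fixed in 0.25% glutaraldehyde (RT, 30 min), stained with 2.5× SYBR Green (37 °C, 30 min) and counted by flow cytometry. EC50 is the average of three independent experiments.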

[11] = tested on: Pf Dd2 expressing ScDHODH; test: ScDHODH asexual-stage assay; assay type: cell-based; details: Plasmodium falciparum, DD2, 72 h, read-out: Dd2 ScDHODH EC50
Procedure, shortened: as §2

[12] = tested on: mitochondrial electron transport chain of P. falciparum 3D7 asexual parasites; test: ETC biosensor / oxygen consumption rate; assay type: cell-based, Plasmodium falciparum
Procedure, shortened: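 Magnet-purified trophozoite-infected RBCs were saponin-released (0.05%, 37 °C, 3 min) and washed. Parasites were suspended in MAS buffer with 25 mM malate and 0.002% digitonin and seeded at 5 × 10^6 per Cell-Tak-coated well (800g, 10 min). Seahorse XFe96 OCR was read at baseline, after test compound (5 μM final), after TMPD (0.2 mM) with ascorbate (2 mM), then after NaN3 (10 mM). Each cycle was 20 s mix, 1 min wait, 2.5 min measure.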

Compound | hepatocyte CLint at 1 μM [2] [µL/min/1e6 cells] | logD at 2 h (LogD at pH 7.4) | EC50 (Pf Dd2 parental line) [µM] | EC50 (K1) [µM] | EC50 (NF54) [µM] | EC50 (RF12) [µM] | EC50 (7G8) [µM] | potency against each drug-resistant strain compared to the Dd2 and NF54 wild-type parasites [5] | other results
CCOC(=O)c1cn(CC)c2cc(N3CCC(C)CC3)c(F)cc2c1=O [Compound 21, Ethyl 1-Ethyl-6-fluoro-7-(4-methyl-1-piperidyl)-4-oxo-quinoline-3-carboxylate] | > 92.4 | 3.2 | 0.055 | 0.048 | 0.065 | 0.02 | 0.038 | equipotent | liver microsomes human CLint [1]: 205.2 µL/min/mg; aqueous solubility pH 7.4 [3]: 22.9 μM; EC50 [4]: > 25 µM; EC50 (P. berghei EEFs): 0.024 µM; EC50 (HepG2): > 50 µM
CCn1cc(-c2nc(C)no2)c(=O)c2cc(F)c(N3CCC(Cc4ccccc4)CC3)cc21 [Compound 41, 7-(4-Benzyl-1-piperidyl)-1-ethyl-6-fluoro-3-(3-methyl-1,2,4-oxadiazol-5-yl)quinolin-4-one] | 24.7 | 4.2 | 0.004 | 0.005 | 0.005 | 0.002 | 0.003 | equipotent | fold more potent than 17 [6]: 2 fold; microsomal CLint at 1 μM [7]: 44.1 µL/min/mg; EC50 [8]: ~0.8 µM; difference in sensitivity between the ELQ-300 resistant Dd2 strain and the Dd2 parental strain [9]: no difference in sensitivity; EC50 [10]: 0.48 µM; EC50 [11]: 0.86 µM; OCR upon addition of TMPD ([12]; after compound (5 μM), TMPD (cytochrome c electron donor) added): rescued; effect on malate-dependent oxygen consumption rate (OCR) ([12]; compounds at 5 μM, malate as the energy source): significantly reduce the OCR
